These results are taken from ChEMBL document CHEMBL2177096, “Sulfonyl fluoride inhibitors of fatty acid amide hydrolase” (J Med Chem, 2012).

SMILES strings stand for the structures.

The target of one assay is Cannabinoid receptor 2 (Mus musculus, UniProt P47936). The experiment in a line: Displacement of [3H]CP-55,940 from mouse CB2 receptor expressed in HEK293 cells. It counts as cell-based. An outline of the steps: (§1)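 Membranes from rat brain (CB1) or from HEK293 cells overexpressing mouse CB2 were used, with [3H]CP-55,940 as radioligand. Data fitted by nonlinear regression. Ki values come from three independent experiments run in duplicate and are given as the mean of the three.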
Background: Loss of bound radioactivity is the signal in a displacement assay; it reports binding, not function.

For another assay, the target named is Cannabinoid receptor 1 (Rattus norvegicus, UniProt P20272). The experiment in a line: Displacement of [3H]CP-55,940 from CB1 receptor in rat brain homogenates. The assay is classed as tissue-based. The essentials: as §1
The next assay deals with T1, Monoglyceride lipase (Homo sapiens, UniProt Q99685).
T1 sequence (Q99685 whole entry): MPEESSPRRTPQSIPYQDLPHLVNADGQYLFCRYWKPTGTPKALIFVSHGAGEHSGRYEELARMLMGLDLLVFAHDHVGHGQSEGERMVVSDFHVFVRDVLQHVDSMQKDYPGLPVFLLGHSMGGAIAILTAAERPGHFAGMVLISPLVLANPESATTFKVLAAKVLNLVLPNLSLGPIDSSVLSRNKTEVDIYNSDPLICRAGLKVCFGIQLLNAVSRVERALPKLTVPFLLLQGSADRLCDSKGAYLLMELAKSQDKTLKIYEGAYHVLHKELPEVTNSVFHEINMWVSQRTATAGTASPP
The experiment in a line: Inhibition of recombinant human hexahistidine-tagged MGL expressed in Escherichia coli using AHMMCE as substrate after 15 mins by medium throughput fluorescent assay.

Assay [1] can be described thus: Inhibition of rat FAAH deltaTM mutant expressed in Escherichia coli using AAMCA as substrate after 15 mins by medium throughput fluorescent assay.
For another assay, the species on record is Rattus norvegicus. The experiment in a line: Irreversible inhibition of rat FAAH deltaTM mutant expressed in Escherichia coli assessed as recovery of enzyme activity using AAMCA as substrate at 40 times IC50 treated for 1 hr measured after 80 mins of rapid dilution by medium throughput fluorescent assay. On the set-up: scale not given: the % may be the effect or the level left.

Assay [2] in a line: Inhibition of human FAAH deltaTM mutant expressed in Escherichia coli using AAMCA as substrate after 15 mins by medium throughput fluorescent assay.

Chain of Cannabinoid receptor 1 (P20272 whole entry): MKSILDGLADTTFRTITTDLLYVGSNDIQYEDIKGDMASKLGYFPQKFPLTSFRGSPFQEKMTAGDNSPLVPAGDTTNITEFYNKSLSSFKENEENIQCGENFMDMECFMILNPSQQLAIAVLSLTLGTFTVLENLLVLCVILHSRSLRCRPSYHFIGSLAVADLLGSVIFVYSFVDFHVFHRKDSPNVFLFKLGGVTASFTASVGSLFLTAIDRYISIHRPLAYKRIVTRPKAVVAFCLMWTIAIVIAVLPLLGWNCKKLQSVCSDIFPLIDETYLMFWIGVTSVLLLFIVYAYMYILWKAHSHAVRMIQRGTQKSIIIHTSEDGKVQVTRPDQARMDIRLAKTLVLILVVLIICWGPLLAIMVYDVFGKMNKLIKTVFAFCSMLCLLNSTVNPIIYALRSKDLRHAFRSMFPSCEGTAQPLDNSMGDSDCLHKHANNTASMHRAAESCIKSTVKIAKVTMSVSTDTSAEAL
Chain of Cannabinoid receptor 2 (P47936 whole entry): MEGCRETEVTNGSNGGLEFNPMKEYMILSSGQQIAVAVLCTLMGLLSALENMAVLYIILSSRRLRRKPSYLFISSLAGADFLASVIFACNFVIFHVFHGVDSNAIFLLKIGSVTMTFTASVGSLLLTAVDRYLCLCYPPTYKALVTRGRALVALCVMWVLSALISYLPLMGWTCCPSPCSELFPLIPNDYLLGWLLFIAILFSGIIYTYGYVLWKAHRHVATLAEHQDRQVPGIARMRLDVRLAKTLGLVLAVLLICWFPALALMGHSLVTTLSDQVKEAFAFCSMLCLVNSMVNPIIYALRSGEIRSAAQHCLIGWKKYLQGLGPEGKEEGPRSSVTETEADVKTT

As a reminder, the Ki is the equilibrium dissociation constant of an inhibitor or competing ligand from its target. With `O=S(=O)(F)CCCCCCCc1cccc(OCc2ccccc2)c1`, the inhibition constant Ki worked out at 99 nM on Cannabinoid receptor 2 and 335 nM on Cannabinoid receptor 1.

The term IC50 denotes the midpoint of a concentration-inhibition curve. Regarding `COS(=O)(=O)CCCCCCCc1ccc(OCc2ccccc2)cc1`, the half-maximal inhibitory concentration (IC50) on Monoglyceride lipase was > 5000 nM; in assay [1], 269 nM.

In the case of `O=S(=O)(F)CCCCc1ccccc1`, half-maximal inhibition in assay [1] (IC50) required 88.2 nM.

Compound `O=S(=O)(F)CCCCCCCc1ccccc1O` gave an IC50 in assay [1] of 1.2 nM.

In assay [1], `O=S(=O)(F)CCCCCc1ccc(OCc2ccccc2)cc1` gave an IC50 of 1.5 nM. The Ki came to 194 nM on Cannabinoid receptor 2 and 118 nM at Cannabinoid receptor 1.

Consider `O=S(=O)(F)CCCCCCCCc1ccccc1`, for which, in assay [1], half-maximal inhibition (IC50) was put at 176 nM.

The compound `O=S(=O)(F)CCCCCc1ccccc1` came in with a half-maximal inhibitory concentration (IC50) in assay [1] of 50.4 nM.

`O=S(=O)(F)CCCCCCc1ccccc1`: inhibition in assay [1] was half-maximal at 37.7 nM (IC50).

Regarding `O=S(=O)(F)CCCCCCCc1ccccc1`, half-maximal inhibition in assay [1] (IC50) was put at 37 nM.

`O=S(=O)(F)CCCc1ccccc1` displayed an IC50 in assay [1] of 205 nM.

With `O=S(=O)(F)CCCCCCCc1cccc(O)c1`, the IC50 in assay [1] was found to be 2.5 nM.

Regarding `O=S(=O)(F)CCCCCCCc1ccc(O)cc1`, the inhibition constant (Ki) on Cannabinoid receptor 2 amounted to 698 nM; on Cannabinoid receptor 1, 163 nM.

In the case of `O=S(=O)(F)CCCCCc1ccc(O)cc1`, the Activity in the assay listed under Rattus norvegicus was found to be 8%. The IC50 in assay [1] was 2.8 nM; in assay [2], 5.1 nM. In addition, the inhibition constant (Ki) stood at 577 nM at Cannabinoid receptor 2 and 192 nM at Cannabinoid receptor 1.

As for `O=S(=O)(F)CCCCCCCc1ccccc1OCc1ccccc1`, in assay [1], the IC50 is 4.3 nM.

Consider `O=S(=O)(F)CCCCOc1ccc(OCc2ccccc2)cc1`, for which the IC50 in assay [1] turned out to be 1.2 nM. Also, the inhibition constant Ki is 203 nM on Cannabinoid receptor 2 and 104 nM at Cannabinoid receptor 1.
